Assay results taken from ChEMBL document CHEMBL1148146, “14'-Hydroxymytoxin B and 16-hydroxyroridin E, two new cytotoxic trichothecenes from Myrothecium roridum” (J Nat Prod, 2002).

How the values were obtained:
[1] = Cytotoxicity against human primary soft tissue sarcoma cells after overnight incubation by Alamar blue assay; type: functional, cell-based
Summary of the method: (§1)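 Primary tumor cell cultures that passed histological and cytological screening; thawed at 37 °C, resuspended in maintenance medium, live/dead counted, plated at 1.0 × 10^3 cells/well. Samples added at 1/10 cell suspension volume, overnight at 37 °C. Alamar Blue then added at 1/10 well volume; fluorescence (ex 530, em 590 nm) read at 3 h and 3 days post-dye. Percent inhibition versus untreated and cell-free controls gave IC50.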

[2] = Cytotoxicity against human high-grade leiomyosarcoma cells after overnight incubation by Alamar blue assay; type: functional, cell-based; summary of the method: as §1

For C/C1=C\C(=O)OC[C@]23CCC(CO)=C[C@H]2O[C@@H]2C[C@@H](OC(=O)/C=C\C=C\[C@H]([C@@H](C)O)OCC1)[C@@]3(C)[C@]21CO1, the IC50 [1] was 0.046 pM and the IC50 [2] was 0.085 pM.

CC1=C[C@H]2O[C@@H]3C[C@@H](OC(=O)/C=C/C=C\C(OCCC4=CCOC4=O)C(C)O)[C@](C)([C@@]2(COC(=O)/C=C(\C)CCO)CC1)[C@]31CO1 (stereo partly specified) [TRICHOVERRITONE] showed an IC50 [1] of 0.13 pM and an IC50 [2] of 0.026 pM.

In the case of CC1=C[C@H]2O[C@@H]3C[C@@H](OC(=O)/C=C/C=C\C(OCCC4=CCOC4=O)C(C)O)[C@](C)([C@@]2(CO)CC1)[C@]31CO1 (stereo partly specified), the IC50 [1] is reported as 0.03 pM and the IC50 [2] is reported as 0.018 pM.
